ChEMBL document CHEMBL5335768, “Expanding the knowledge around antitubercular 5-(2-aminothiazol-4-yl)isoxazole-3-carboxamides: Hit-to-lead optimization and release of a novel antitubercular chemotype via scaffold derivatization” (Eur J Med Chem, 2023)
In brackets after ≈: the same amount, converted by molar mass. Activity calls are given as the source filed them. The calls are words filed in the database; no cut-off is given here.

Experiments:
[1] = test system: Mycobacterium tuberculosis; assay: Antitubercular activity against Mycobacterium tuberculosis H37Rv assessed as inhibition of bacterial growth incubated for 7 days by REMA method; type: functional
[2] = Cytotoxicity against human THP-1 cells assessed as reduction in cell viability measured after 72 hrs by MTT assay; type: toxicity, cell-based
Summary of the method: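 THP-1 monocytes were differentiated to macrophages with PMA 100 ng/mL for 72 h. They were then exposed to compounds at 1, 10, 50 and 100 μM for 72 h, each tested twice. MTT at 1 mg/mL in RPMI with 5% FBS was added for 2 h at 37 °C; formazan was dissolved in DMSO and read at 570 nm. Viability is given as % of control; IC50 from non-linear regression.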

[3] = test system: Mycobacteroides abscessus; assay: Antitubercular activity against Mycobacterium abscessus Bamboo assessed as inhibition of bacterial growth upto 100 uM measured after 3 days by broth microdilution method; type: functional, organism-based; settings: time 3.0 day
Summary of the method: (§1)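 Twofold serial dilutions inoculated at OD600 0.05; incubated at 37 °C, shaking at 110 rpm, for 3 days (M. abscessus Bamboo) or 4 days (M. avium 11). […] Clarithromycin positive control; data representative of two independent replicates.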

Mycobacterium avium [4] = assay: Antitubercular activity against Mycobacterium avium 11 assessed as inhibition of bacterial growth upto 100 uM measured after 4 days by broth microdilution method; type: functional, organism-based; settings: time 4.0 day; summary of the method: as §1
Mycobacterium marinum [5] = assay: Antitubercular activity against Mycobacterium marinum ATCC BAA-535 assessed as inhibition of bacterial growth measured after 3 weeks by broth microdilution method; type: functional; settings: ATCC BAA-535, 504 h
Mycobacterium marinum [6] = settings: ATCC BAA-535, time 3.0 weeks
Mycobacterium avium [7] = assay: Antitubercular activity against Mycobacterium avium 11 assessed as inhibition of bacterial growth at 100 uM measured after 4 days by broth microdilution method; type: functional; settings: Mycobacterium avium, 11, 96 h, time 4 day
[8] = test system: Mycobacteroides abscessus; assay: Antitubercular activity against Mycobacterium abscessus Bamboo assessed as inhibition of bacterial growth at 100 uM measured after 3 days by broth microdilution method; type: functional; settings: 72 h, time 3 day; summary of the method: as §1
[9] = Metabolic stability of the compound in human liver microsomes assessed as parent residual fraction at 1 uM preincubated with NADP+ for 5 mins prior to compound addition by HPCLC-MRM-MS analysis; type: ADME, Microsome; settings: read-out: Stability
Summary of the method: (§2)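 Pooled HLM at 1 mg/mL protein in 100 mM PBS pH 7.4 with an NADPH-regenerating mix: G6P 10 mM, NADP+ 2 mM, MgCl2 5 mM, G6PDH 1.5 U/mL (stock concentrations). Pre-incubated 5 min at 37 °C, then compound added to 1 μM final (1% DMSO).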

[10] = Half life in human liver microsomes at 1 uM preincubated with NADP+ for 5 mins prior to compound addition by HPLC-MRM-MS analysis; type: ADME, Microsome; summary of the method: as §2
[11] = Mycobacterium tuberculosis, H37Rv, 168 h, time 7 day, read-out: MIC90

Structure (SMILES) | MIC90 [1, 11] [µg/mL] | IC50 at 72 h [2] [µg/mL] | also measured
Cc1ccc(Nc2nc(-c3cc(C(=O)Nc4cccc(C)c4)no3)cs2)cc1 | 0.5 (≈ 1.28 µM) | 10.7 (≈ 27.4 µM) | Activity [3]: inactive; Activity (Mycobacterium avium [4]): inactive
Cc1ccc(Nc2nc(-c3cc(C(=O)Nc4ccsc4)no3)cs2)cc1 | 1 (≈ 2.61 µM) | > 100 | MIC90 (Mycobacterium marinum [5]): 1 µg/mL (≈ 2.61 µM)
Cc1ccc(Nc2nc(-c3cc(C(=O)Nc4ccc(C)cc4C)no3)cs2)cc1 | > 20 | – | –
Cc1ccc(Nc2nc(-c3cc(C(=O)Nc4cccc(F)c4)no3)cs2)cc1 | 2.5 (≈ 6.34 µM) | – | Activity [3]: inactive; Activity (Mycobacterium avium [4]): inactive
O=C(Nc1ccccn1)c1cc(-c2csc(Nc3cc(Cl)cc(Cl)c3)n2)on1 | > 20 | – | –
Cc1ccc(Nc2nc(-c3cc(C(=O)N4CCCC4)no3)cs2)cc1 | > 20 | > 100 | –
Cc1ccc(Nc2nc(-c3cc(C(=O)Nc4cccc(O)c4)no3)cs2)cc1 | 0.5 (≈ 1.27 µM) | 48.7 (≈ 124 µM) | Activity [3]: inactive; Activity (Mycobacterium avium [4]): inactive
Cc1ccc(Nc2nc(-c3cc(C(=O)Nc4ncccc4C)no3)cs2)cc1 | > 20 | – | –
O=C(Nc1ccc(O)cc1)c1cc(C(=O)Nc2nc3ccccc3s2)on1 | – | – | MIC90 ([1]; time 7.0 day): inactive; MIC90 (Mycobacterium marinum [6]): inactive
Cc1ccc(NC(=O)c2cc(-c3csc(Nc4ccc(C)cc4)n3)on2)cc1 | 1 (≈ 2.56 µM) | 47.5 (≈ 122 µM) | –
Cc1ccc2nc(NC(=O)c3cc(C(=O)Nc4ccccn4)no3)sc2c1 | – | – | MIC90 ([1]; time 7.0 day): inactive; MIC90 (Mycobacterium marinum [6]): inactive
Cc1ccc(Nc2nc(-c3cc(C(=O)Nc4ccc(F)cc4)no3)cs2)cc1 | 1 (≈ 2.54 µM) | 46.8 (≈ 119 µM) | Activity [3]: inactive; Activity (Mycobacterium avium [4]): inactive
NNC(=O)c1ccncc1 [ISONIAZID] | – | – | MIC90 ([1]; time 7 day): 0.025 µg/mL (≈ 0.182 µM)
Cc1ccc(Nc2nc(-c3cc(C(=O)Nc4cccc(C(F)(F)F)c4)no3)cs2)cc1 | > 20 | – | –
Cc1ccc(Nc2nc(-c3cc(C(=O)Nc4ncc(C)s4)no3)cs2)cc1 | > 20 | – | –
Cc1ccc(Nc2nc(-c3cc(C(=O)Nc4ccc(O)cc4)no3)cs2)cc1 | 0.5 (≈ 1.27 µM) | 79.1 (≈ 202 µM) | Activity [3]: inactive; MIC90 (Mycobacterium marinum [5]): 1 µg/mL (≈ 2.55 µM); Activity (Mycobacterium avium [4]): inactive

Structure (SMILES) | MIC90 [1, 11] [µg/mL] | IC50 at 72 h [2] [µg/mL] | also measured
Cc1ccc(Nc2nc(-c3cc(C(=O)Nc4cc(C)ccn4)no3)cs2)cc1 | 1 (≈ 2.55 µM) | 86.3 (≈ 220 µM) | inhibition at 100 µM (Mycobacterium avium [7]): 50%; inhibition at 100 µM [8]: 50%
O=C(Nc1ccccn1)c1cc(-c2csc(Nc3cc(Cl)c(Cl)c(Cl)c3)n2)on1 | > 20 | – | remaining at 1 µM [9]: 102%
Cc1ccc(Nc2nc(-c3cc(C(=O)Nc4ccccn4)no3)cs2)cc1O | 5 (≈ 12.7 µM) | > 100 | Activity [3]: inactive; Activity (Mycobacterium avium [4]): inactive
Cc1ccc(Nc2nc(-c3cc(C(=O)Nc4ccccc4)no3)cs2)cc1O | 2.5 (≈ 6.37 µM) | > 100 | –
O=C(Nc1ccccn1)c1cc(C(=O)Nc2nc3ccccc3s2)on1 | – | – | MIC90 ([1]; time 7.0 day): inactive; MIC90 (Mycobacterium marinum [6]): inactive
Cc1ccc(Nc2nc(-c3cc(C(=O)Nc4ccc(Cl)cc4)no3)cs2)cc1 | > 40 | – | –
Cc1ccc2nc(NC(=O)c3cc(C(=O)Nc4ccccc4)no3)sc2c1 | – | – | MIC90 ([1]; time 7.0 day): inactive; MIC90 (Mycobacterium marinum [6]): inactive
CCOC(=O)c1cc(-c2cccc(Nc3ccc(C)cc3)n2)on1 | 1.25 (≈ 3.87 µM) | > 100 | –
CN[C@@H]1[C@H](O[C@H]2[C@H](O[C@H]3[C@H](O)[C@@H](O)[C@H](N=C(N)N)[C@@H](O)[C@@H]3N=C(N)N)O[C@@H](C)[C@]2(O)C=O)O[C@@H](CO)[C@H](O)[C@H]1O [STREPTOMYCIN] | 0.25 (≈ 0.43 µM) | – | –
Cc1ccc(Nc2nc(-c3cc(C(=O)NCc4cccs4)no3)cs2)cc1 | > 20 | – | –
Cc1cc(C)cc(Nc2nc(-c3cc(C(=O)Nc4ccccn4)no3)cs2)c1 | > 20 | – | –
Nc1nc(-c2cc(C(=O)Nc3ccccc3)no2)cs1 | > 20 | – | remaining at 1 µM [9]: 97%
O=C(Nc1ccccc1)c1cc(-c2csc(Nc3cc(Cl)c(Cl)c(Cl)c3)n2)on1 | > 20 | – | remaining at 1 µM [9]: 101%
O=C(Nc1ccccc1)c1cc(-c2csc(Nc3cc(Cl)cc(Cl)c3)n2)on1 | > 20 | – | –
O=C(Nc1ccccn1)c1cc(-c2csc(Nc3ccccc3)n2)on1 | > 20 | – | inhibition at 100 µM (Mycobacterium avium [7]): 50%; t1/2 [10]: 66 min; inhibition at 100 µM [8]: 50%
O=C(Nc1ccccc1)c1cc(-c2csc(Nc3cccc(O)c3)n2)on1 | 5 (≈ 13.2 µM) | – | t1/2 [10]: 34 min
